For the data set, the system named is MS2 coat protein. Nature of the data set: apparent Kd, MS2 coat protein; higher = weaker binding; RNA-MaP array; FMN 200 µM where present. In a few lines: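 Designs on Illumina sequencing-chip clusters, transcribed by stalled E. coli RNA polymerase, were exposed to SNAP-549-labelled MS2 coat protein in doubling steps from 0.7 or 1.5 nM up to 3 µM, without and then with constant ligand. The buffer held 100 mM Tris-HCl pH 7.5, 80 mM KCl, 4 mM MgCl2, BSA, DTT, yeast tRNA and Tween-20. Apparent Kd values are medians of filtered per-cluster binding-curve fits to green signal normalised to red-channel RNA signal and control-cluster median Fmax.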

The mark [1] stands for this setting: designed as: OFF switch for flavin mononucleotide, no ligand.
Where [2] appears, read: ligand present: flavin mononucleotide, designed as: OFF switch for flavin mononucleotide.
Setting [3] is: designed as: ON switch for flavin mononucleotide, no ligand.
The mark [4] stands for this setting: ligand present: flavin mononucleotide, designed as: ON switch for flavin mononucleotide.

Usually apparent Kd stands for a dissociation constant that holds for the conditions of the assay. On to “GCCCUCGCUGAGGAUAUUAUCUGGUUCGAUUGAUAAGAAGGCAGUACAUGAGGAUCACCCAUGUGGUUCGUUCG”, for which the “apparent Kd” value turned out to be 0.0709 µM under setting [1] and 0.377 µM under setting [2].
“GUGUACAGAGGAUAUACAGGAGCAUGGAAACAUGCAACCUCACAUGAGGAUCACCCAUGUAGAAGGCUGUACAC”: the “apparent Kd” value by setting is: under setting [1], 0.154 µM; under setting [2], 0.0813 µM.
The corresponding values for “ACUAAAGAAGGAUAUACUAACGAACCUCAAACAUAGAUAAGACAUGAGGAUCACCCAUGUAGAAGGUCUAGACU” are 0.0442 µM and 0.0374 µM.
As for “GGGUACAUCGGAGGAUAUCACGUAAAUACAUGAGGAUCACCCAUGUCGAUGGAGACAUCGGAGAUUGAGAAGGCCGAUGUACCG”, the “apparent Kd” value by setting is: under setting [3], 0.0076 µM; under setting [4], 0.00533 µM.
The corresponding values for “UUGAAUCGAAACAUGAGGAUCACCCAUGUGUCGUAAUUGACAUAGGAUAUGUAUAUACUUUUAUAAUAGAAGGAUGACGAUACU” are 0.00909 µM and 0.00794 µM.
The matching figures for “UUUGGGAGCACAGGAUAUGGCACCUCGAAGGCGCCAGAAGGGUGAUUCUGUUGGUGGCCACAUGAGGAUCACCCAUGUGCCUCC”: 0.0295 µM and 0.0369 µM.
The corresponding values for “GUACUUGUGCAGAAGGGCAUUUAAUUAGAUUUUUAUGUUGAUCAGAAAUGCAGGAUAUGUUAAACAUGAGGAUCACCCAUGUAC” are 0.171 µM and 0.0131 µM.
For the sequence “GUGGCGACGUAGAAGGGUGACAUGAGGAUCACCCAUGUGCCGAUAUUUCUCGAGAUAUGUCGGCCACAGGAUAUACGUGCCAUC”, the “apparent Kd” value was 0.0401 µM under setting [3] and 0.056 µM under setting [4].
On to “GUUUACGCGGAAGGAUAUACAUUUGACAUCUUGAUGCGCGCAAUACUCACAUGAGGAUCACCCAUGUAGAAGGUCUGCGAAAGA”, for which the “apparent Kd” value runs as follows: under setting [1], 0.0151 µM; under setting [2], 0.0249 µM.
Regarding “AUAUCUCCCUAGAAGGUGUAACGACAAUUGCAUCACGUAGUUGGCGUAGCAAGGAUAUGGGACAUGAGGAUCACCCAUGUGGAU”, the “apparent Kd” value was determined as 0.0159 µM under setting [3] and 0.00888 µM under setting [4].
With “AUUUAGUGAGGAUAUGUGGCUUCGAUCGUGAGAUCGAGGCUACAGAAGGCACAUGAGGAUCACCCAUGUUCCUU”, the “apparent Kd” value is, setting by setting: under setting [1], 0.0132 µM; under setting [2], 0.0559 µM.
The corresponding values for “GCGUCAGAAUUAAUUGUGACAGACAGAAGGCAAUAGUUCAUGUCAGACAUGAGGAUCACCCAUGUUGAGGAUAUGUAUUUACAC” are 0.00605 µM and 0.00629 µM.
In the case of “GUGCCUUGGAAGAAGGCCGUAUGCAAAGCAUACGGAGGAUAUUCAUACCGGAAACGGACAUGAGGAUCACCCAUGUGGCACAAA”, the “apparent Kd” value is, setting by setting: under setting [3], 0.013 µM; under setting [4], 0.00624 µM.
For “GGCUCUGCUCGAGGAUAUAGCUGCAUGUAGUGUCCUGAGGCACAUGAGGAUCACCCAUGUGUAGGCUAGAAGGCGACAGAGGCG”, the “apparent Kd” value stood at 0.188 µM under setting [1] and 0.276 µM under setting [2].
Consider “AAACGGAUCCGCGGUUGAUGCUAACUAGAAGGGCAGGUCACAUGAGGAUCACCCAUGUAGUAUAUGUAGGAUAUAGGAAGCGUG”, for which the “apparent Kd” value by setting is: under setting [3], 0.14 µM; under setting [4], 0.0269 µM.
Regarding “UUACCUUAUGAGAAGGCGAUCAUGAAACAUGAUCGAGGAUAUCAUGUAAACAUGAGGAUCACCCAUGUAUGGGUAUUAUGGUAU”, the “apparent Kd” value was 0.096 µM under setting [3] and 0.0239 µM under setting [4].
As to “UCUUAUUGAGGAUAUACAUUAAUUUACAUGAGGAUCACCCAUGUUCUUCAAUGUAUAUAUGUAGAAGGCAGAAGAA”, the “apparent Kd” value came to 0.0185 µM under setting [1] and 0.042 µM under setting [2].
The matching figures for “CAUUGGUAAGGAUAUGCACCGAUCUCCGAAAGGAGAUCGGUGCAGAAGGUACAUGAGGAUCACCCAUGUUGAUG”: 0.0271 µM and 0.0639 µM.
Turning to “AUUUAAAUGUCAGGAUAUGGUAGUUUAUACUUAUUAGAAGGGAUAAUUAUACUCAAGUACAUGAGGAUCACCCAUGUUAAAUCA”, the “apparent Kd” value under setting [3] was determined as 0.0219 µM and the “apparent Kd” value under setting [4] was 0.0215 µM.
In the case of “CAGUGCAAUGUAGGAUAUGCUCAGGAAUACUGAGCAGAAGGACAUGAGGAUCACCCAUGUACUAUGAAAGAUAAUAAAGCACUG”, the “apparent Kd” value is, setting by setting: under setting [1], 0.0135 µM; under setting [2], 0.0182 µM.
The corresponding values for “GGAUGACAAAGUCAUCCAAUACGAACAUGAGGAUCACCCAUGUAGGAUAUGCAUCUCAAAGAGAUGCAGAAGGACAUGUGCCUU” are 0.0369 µM and 0.272 µM.
With “GGAUUACAUGAGGAUCACCCAUGUGAGGAUAUCGAUGUCCUCAGUAGAGUGCGGGACUCGAGAAGGCACUUGGA”, the “apparent Kd” value under setting [1] amounted to 0.0701 µM and the “apparent Kd” value under setting [2] amounted to 0.0959 µM.
In the case of “CGGAUGUGAGGAUAUACAUGAGGAUCACCCAUGUGAGCCAGCUAGAUGACUGGCUCGUGUAGAAGGCACGUCUG”, the “apparent Kd” value under setting [1] came out at 0.0135 µM and the “apparent Kd” value under setting [2] worked out at 0.0293 µM.
With “CCGGAAACGGGUAGCUGACAUGAGGAUCACCCAUGUGAAUCACAGGAUAUGGAUCCUAAUUGGAUCCAGAAGGGUGUCAGCUAC”, the “apparent Kd” value amounted to 1.02 µM under setting [3] and 0.125 µM under setting [4].
Take “AGCACGAAAGUGCAACGAUGUACGAGAAGGACAUGAGGAUCACCCAUGUAAGCAGUAACUGCAAUGUAGGAUAUCGUACAUCGA”: the “apparent Kd” value under setting [1] is 0.00841 µM and the “apparent Kd” value under setting [2] was determined as 0.012 µM.
Take “GCCUUACAUGAGGAUCACCCAUGUCAGGAUAUGUCAGAGUAGGUAAAACACCACUCUAAUAGAAGGGACAUGCA”: the “apparent Kd” value under setting [1] turned out to be 0.0168 µM and the “apparent Kd” value under setting [2] turned out to be 0.0286 µM.
Take “AAAAAAAAAAGAGAGGAUAUCCAAAAAAAAACAUGAGGAUCACCCAUGUAAAAAAAAAAAAAAUGGGAGAAGGCUCAAAAAAAAAA”: the “apparent Kd” value is, setting by setting: under setting [3], 0.0897 µM; under setting [4], 0.0232 µM.
“CUGUUCCAUGUAGGAUAUGCAUAUUCUCAUUAUGCAGAAGGACAUGAGGAUCACCCAUGUAUGUUAUUAUCAUAUGUUACAUGU”: the “apparent Kd” value reads like this: under setting [1], 0.0343 µM; under setting [2], 0.241 µM.
The matching figures for “CCGGAAGUACAGGAUAUCGUAUCGGAAACGAUACGAGAAGGGUAUACAUGAGGAUCACCCAUGUGUCCUACCGG”: 0.0287 µM and 0.0279 µM.
As to “AUAAAACGAGGAUAUGCUGGGCUUCUGUGAUGCAUAUGCUCACAUGAGGAUCACCCAUGUAGAAGGUGUAAAAU”, the “apparent Kd” value runs as follows: under setting [1], 0.278 µM; under setting [2], 0.289 µM.
Consider “AUAUUCUAGAUAGGAUAUACUGAGGUUGAAUGGGUAGAAGGAUCGUGAGAGUGGACUACAUGAGGAUCACCCAUGUUGUUUAUU”, for which the “apparent Kd” value under setting [3] stood at 0.0616 µM and the “apparent Kd” value under setting [4] was 0.059 µM.
The matching figures for “AGUGUCAUCGAGAAGGCCUUAACAUGAGGAUCACCCAUGUUGUAAUAUGGGAGGAUAUCGAUGAUACAGCUACGUUUCGUAGCA”: 0.0101 µM and 0.00571 µM.
As to “GCCUCGCUGUGAGGAUAUUACGCCUACCGGCAAAAUGCGGUUUCAGGUCCGUAAGAAGGCACAUGAGGAUCACCCAUGUAAGAA”, the “apparent Kd” value under setting [1] turned out to be 0.0267 µM and the “apparent Kd” value under setting [2] was determined as 0.213 µM.
On to “GGUGCAUAUGAGAAGGCGAUCAUGAAACAUGAUCGAGGAUAUCAUGUAAACAUGAGGAUCACCCAUGUAUGGGAAUAUUGCACC”, for which the “apparent Kd” value runs as follows: under setting [3], 0.176 µM; under setting [4], 0.0126 µM.
As to “CAUAUACAUGAGGAUCACCCAUGUGAGGAUAUGCUUUAUUAUUAUUAUUAUUAUUGUUGCAGAAGGUACAUUAC”, the “apparent Kd” value runs as follows: under setting [1], 0.0242 µM; under setting [2], 0.0206 µM.
With “GUGUACAGAGGAUAUAUAUGGGCAUGGAAACAUGCAACUUCACAUGAGGAUCACCCAUGUAGAAGGCUGUACAC”, the “apparent Kd” value is 0.0273 µM under setting [1] and 0.182 µM under setting [2].
On to “GGUGCGUAUGUGAGGAUAUGCUGGUCCUUGGAUCGGCAGAAGGCACAUGAGGAUCACCCAUGUGGUGUCGUUCC”, for which the “apparent Kd” value reads like this: under setting [1], 0.12 µM; under setting [2], 0.0554 µM.
The matching figures for “UCGUGUUAUACAGGAUAUGUUUAGGUAUAAUCAUUCAGUUAUUAAUUAAUGACAGAAGGGUAAACAUGAGGAUCACCCAUGUCA”: 0.179 µM and 0.121 µM.
The matching figures for “AGUCAGAGCAGAGGAUAUAUACAUGAGGAUCACCCAUGUGACUGACUACGCUAGAAAUAGCAUGUAUAGAAGGCUGCUCUGACA”: 0.344 µM and 0.911 µM.
As to “UGUAAUAUUAUAGGAUAUGGUUACGAUACGUAACCAGAAGGGUGAUUAUACUAUAAUCUAUACAUGAGGAUCACCCAUGUUUAU”, the “apparent Kd” value under setting [3] came out at 0.205 µM and the “apparent Kd” value under setting [4] was determined as 0.11 µM.
Regarding “UGAUAGGACAGAGGAUAUACGGAUAGGAUCUACUAUCCUCCUUUAAUAACAUGAGGAUCACCCAUGUAGAAGGCUGUCCUAUCU”, the “apparent Kd” value is 0.0153 µM under setting [1] and 0.0242 µM under setting [2].
The corresponding values for “UUGCUGCGGAAGUUCGGCUCUCGCGAGGAUAUACCUACAGGGCCACAUGAGGAUCACCCAUGUACGUAGAAGGCGCGACAGAAA” are 0.0158 µM and 0.048 µM.
The matching figures for “ACGCGAUGGGAGAAGGUACUUUAAGAAUUUUUCACAUGAGGAUCACCCAUGUAAGGAUAUCCCAUCGUUAAAUAUUAUACAGCA”: 0.00507 µM and 0.00482 µM.
Consider “GUAGCGCUUGACAUGAGGAUCACCCAUGUUAGAUUGUUAUGUCAGGAUAUAGUCUAGAAACUAGACUAGAAGGGAUAUGCUACU”, for which the “apparent Kd” value runs as follows: under setting [3], 0.251 µM; under setting [4], 0.0398 µM.
As to “GGUACCAUCACAGGAUAUGCUUUCCUUUGGGAAGCAGAAGGGUGUAACAUGAGGAUCACCCAUGUGGUGCCAGGGCGCGAGCCC”, the “apparent Kd” value under setting [3] is 0.182 µM and the “apparent Kd” value under setting [4] turned out to be 0.0168 µM.
Turning to “GCCAUCGCAUGAGGAUAUGGUCUGCUUUGCAGACCAGAAGGCAUGUCAUAAGACAUGAGGAUCACCCAUGUAGUUAAGAUGGCA”, the “apparent Kd” value was found to be 0.8 µM under setting [3] and 0.0439 µM under setting [4].
For “AGCUACGUUUCGUAGCAGCUAGGUGAGGAUAUUCAAUUUUUCACAUGAGGAUCACCCAUGUAUGUGAAGAAGGCGCCUAGAAAC”, the “apparent Kd” value runs as follows: under setting [3], 0.0108 µM; under setting [4], 0.00507 µM.
Regarding “GAUCAACAUGAGGAUCACCCAUGUGAGGAUAUGAUACUAUGUACUUCGGUACAUAGUAUCAGAAGGCAUUAGGA”, the “apparent Kd” value is, setting by setting: under setting [1], 0.0518 µM; under setting [2], 0.0396 µM.

(Values after the EternaBench riboswitch data.)
